Reference: paper PMC6369923 (Journal of immunology (Baltimore, Md. : 1950), 2019)
Ends that are not written are not given here.

Tests used:
MRGPRX2 (human MC) = conditions: cited from earlier work
[1] = test system: MRGPRX2 (RBL-2H3 cells stably expressing MRGPRX2); experiment: RBL-MRGPRX2 degranulation; assay type: cell-based
How it was run: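 RBL-2H3 cells stably expressing MRGPRX2 were kept in 1 mg/mL G418. Cells were seeded at 5 × 10^4 per well and cultured overnight with or without pertussis toxin (100 ng/mL, 16 h), then washed twice into HEPES buffer with 0.1% BSA. Optional resveratrol was 100 μM for 5 min. Cells were stimulated with test compound for 30 min at 37°C, and β-hexosaminidase release was measured with 1 mM PNAG (1 h, 37°C) at A405 as percent of total.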

[2] = test system: MRGPRX2 (HTLA-MRGPRX2 cells); experiment: Ca2+ mobilization in HTLA-MRGPRX2 cells; assay type: cell-based; conditions: compound 48/80 30 μg/mL, AG-30/5C 10 μM, Icatibant 30 μg/mL; FLIPR-Tetra; representative traces
How it was run: (§1)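 HTLA cells (HEK-293T stably expressing β-arrestin2-TEV) were stably transfected with the MRGPRX2-Tango or MRGPRX4-Tango plasmid, and a single-cell-derived clone was checked for receptor expression by anti-FLAG flow cytometry. Cells were plated at 10^4 per well on collagen and grown 24 h at 37°C, then loaded with Calcium 6 dye for 2 h at 37°C. After 1 h equilibration at room temperature, test compound was added and fluorescence imaged every 1 s for 5 min on FLIPR-Tetra.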

[3] = test system: MRGPRX2 (RBL-MRGPRX2 cells); experiment: Ca2+ mobilization in RBL-MRGPRX2 cells; assay type: cell-based; conditions: PTx 100 ng/mL, 16 h, Indo-1, agonist compound 48/80 1 μg/mL, AG-30/5C 1 μM or Icatibant 20 μg/mL, representative traces
[4] = treatment of hereditary angioedema; cited from earlier work
[5] = test system: MRGPRX2 (HTLA-MRGPRX2 cells); conditions: cited from earlier work
MRGPRX2 = conditions: LL-37 as agonist; cited from earlier work
[6] = mice; cited from earlier work
[7] = test system: MRGPRX4 (HTLA-MRGPRX4 cells); experiment: Tango assay; assay type: cell-based; conditions: nateglinide 30 μM, 16 h, 37°C, three experiments
How it was run: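 Tango line from HTLA cells (HEK-293T with β-arrestin2-TEV) stably transfected with MRGPRX4-Tango, single-cell cloned, surface FLAG confirmed by flow. Cells plated at 50,000/well on poly-L-lysine in triplicate, antibiotic-free medium, 6 h at 37°C, then agonist 16 h at 37°C; Bright-Glo luminescence. Ca2+ traces: Calcium 6 loading 2 h 37°C, 1 h room-temperature equilibration, FLIPR imaging every 1 s over 5 min.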

[8] = test system: MRGPRX4 (HTLA-MRGPRX4 cells); experiment: Ca2+ mobilization in HTLA-MRGPRX4 cells; assay type: cell-based; conditions: nateglinide 30 μM, AG-30/5C 10 μM, compound 48/80 30 μg/mL; FLIPR-Tetra; representative traces
How it was run: as §1

[9] = test system: IgE-mediated MC degranulation; conditions: cited from earlier work
[10] = test system: MRGPRX2 (HTLA-MRGPRX2 cells); experiment: Tango assay; assay type: cell-based; conditions: resveratrol 100 μM, 5 min
How it was run: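 HTLA cells (HEK-293T expressing β-arrestin2-TEV) stably transfected with MRGPRX2-Tango; single-cell clone, surface FLAG checked by flow. 50,000 cells/well on poly-L-lysine, triplicate, antibiotic-free medium, 6 h at 37°C; resveratrol 100 μM 5 min where used, then agonist 16 h at 37°C; Bright-Glo luminescence. Ca2+: Calcium 6 dye 2 h 37°C, 1 h room temperature, FLIPR read every 1 s for 5 min. Mean ± SEM, three experiments.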

[11] = test system: LAD2 cells (human MC line, endogenously expressing MRGPRX2); experiment: LAD2 degranulation; assay type: cell-based; conditions: resveratrol 100 μM, 5 min, 30 min
How it was run: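 LAD2 cells were grown in StemPro-34 with rhSCF (100 ng/mL), washed, and seeded at 10^4 per well in HEPES buffer with 0.1% BSA. Where used, resveratrol pretreatment was 100 μM for 5 min, followed by stimulation with test compound for 30 min at 37°C. Supernatant or Triton X-100 lysate of unstimulated cells (total) was incubated with 1 mM PNAG for 1 h at 37°C, stopped with carbonate buffer, and read at A405. Result is percent β-hexosaminidase release; three experiments.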

Q: With Icatibant as the compound, how does the “MC degranulation via MRGPRX2 (literature)” value (MRGPRX2 (human MC)) read?
A: The value was “promotes MC degranulation via MRPGRX2”.

Q: And the “effect of pertussis toxin on agonist-induced degranulation” value ([1]; RBL-MRGPRX2, PTx 100 ng/mL, 16 h, agonist compound 48/80 1 μg/mL or AG-30/5C 1 μM (p ≤ 0.001), or Icatibant 20 μg/mL)?
A: Its value is “completely blocked”.

Q: What about the “peak Ca2+ mobilization, high concentration” value [2] of the same compound?
A: Its value is “induced Ca^2+ mobilization although the peak was much shorter than compound 48/80”.

Q: And the “effect of pertussis toxin on agonist-induced Ca2+ mobilization” value [3]?
A: Its value is “completely blocked Icatibant-induced degranulation but not Ca^2+ mobilization”.

Q: What about the “injection site pseudo-allergic drug reaction” value [4] of the same compound?
A: The value was “injection site pseudo-allergic drug reaction in nearly every patient”.

Q: What about the “β-arrestin-mediated gene expression (literature)” value ([5]; HTLA cells expressing MRGPRX2-Tango) of the same compound?
A: Its value is “does not activate β-arrestin-mediated gene expression”.

Q: Which “activation of human MC via MRGPRX2 (literature)” value (MRGPRX2 (human MC)) does the source give for LL-37 here?
A: Its value is “activate human MC”.

Q: And the “receptor phosphorylation, desensitization and internalization” value (MRGPRX2)?
A: The value was “resistant to phosphorylation, desensitization and internalization”.

Q: What about the vaccine adjuvant activity [6] of the same compound?
A: The vaccine adjuvant activity was “safe and effective vaccine adjuvant in mice”.

Q: For `CC(C)[C@H]1CC[C@H](C(=O)N[C@H](Cc2ccccc2)C(=O)O)CC1` [nateglinide], which “β-arrestin-mediated gene expression via MRGPRX4 (Tango), in words” value ([7]; AG-30/5C 10 μM, compound 48/80 30 μg/mL) is on record?
A: Its value is “induces β-arrestin-mediated gene expression”.

Q: And the “increase in β-arrestin-mediated gene expression via MRGPRX4” value [7]?
A: The value was greater than 100 fold.

Q: And the “Ca2+ mobilization via MRGPRX4” value [8]?
A: The value was “causes an increase in Ca^2+ mobilization”.

Q: With `Oc1ccc(/C=C/c2cc(O)cc(O)c2)cc1` [resveratrol] as the compound, how does the “inhibition of IgE-mediated MC degranulation” value [9] read?
A: The value was “activates sirtuin 1 (sirt1) to inhibit IgE-mediated MC degranulation”.

Q: And the “inhibition of Icatibant-induced degranulation, RBL-MRGPRX2” value ([1]; resveratrol 100 μM, 5 min, Icatibant 20 μg/mL, 30 min)?
A: The value was “significant (p≤ 0.05 and p≤ 0.001) inhibition”.

Q: What about the “inhibition of compound 48/80- and AG-30/5C-induced degranulation, RBL-MRGPRX2” value ([1]; resveratrol 100 μM, 5 min, compound 48/80 1 μg/mL or AG-30/5C 1 μM, 30 min) of the same compound?
A: Its value is “significantly (p ≤0.05, 0.01 and 0.001) reduced degranulation”.

Q: What about the “effect on AG-30/5C Tango response” value ([10]; AG-30/5C 10 μM overnight) of the same compound?
A: Its value is “no effect on Tango”.

Q: And the “inhibition of compound 48/80-induced β-arrestin gene expression (Tango)” value ([10]; compound 48/80 3.0, 10 and 20 μg/mL overnight)?
A: The value was “significant (p≤ 0.01 and p≤ 0.001) inhibition”.

Q: What about the “inhibition of Icatibant-induced degranulation, LAD2” value ([11]; Icatibant 20 μg/mL) of the same compound?
A: Its value is “significant (p≤ 0.05 and p≤ 0.001) inhibition”.

Q: What about the “inhibition of compound 48/80- and AG-30/5C-induced degranulation, LAD2” value ([11]; compound 48/80 1 μg/mL or AG-30/5C 1 μM) of the same compound?
A: The value was “significantly (p ≤0.05, 0.01 and 0.001) reduced degranulation”.

Q: And the “inhibition of constitutive MRGPRX2-mediated Tango” value ([5]; NIH Clinical Collection library (NCC-1) screen)?
A: Its value is “inhibitor of constitutive MRGPRX2-mediated Tango”.

Q: For “human β-defensin 3: host defense peptide (GIINTLQKYYCRVRGGRCAVLSCLPKEEQIGKCSTRGRKCCRRKK; ends and bridges not checked; cysteine pairing not given here; UniProt P81534 23-67, looked up)”, which “effect of PTx on MC degranulation and Ca2+ mobilization (literature)” value (MRGPRX2 (human MC)) is on record?
A: The value was “inhibits MC degranulation in response to host defense peptide, human β-defensin 3 without affecting Ca^2+ mobilization”.
